Published values from different studies.
Compare with care: the assays were run in different laboratories.
Target: 5-hydroxytryptamine receptor 1A (HTR1A, Homo sapiens, UniProt P08908)
Residues used in one study (P08908 1-422): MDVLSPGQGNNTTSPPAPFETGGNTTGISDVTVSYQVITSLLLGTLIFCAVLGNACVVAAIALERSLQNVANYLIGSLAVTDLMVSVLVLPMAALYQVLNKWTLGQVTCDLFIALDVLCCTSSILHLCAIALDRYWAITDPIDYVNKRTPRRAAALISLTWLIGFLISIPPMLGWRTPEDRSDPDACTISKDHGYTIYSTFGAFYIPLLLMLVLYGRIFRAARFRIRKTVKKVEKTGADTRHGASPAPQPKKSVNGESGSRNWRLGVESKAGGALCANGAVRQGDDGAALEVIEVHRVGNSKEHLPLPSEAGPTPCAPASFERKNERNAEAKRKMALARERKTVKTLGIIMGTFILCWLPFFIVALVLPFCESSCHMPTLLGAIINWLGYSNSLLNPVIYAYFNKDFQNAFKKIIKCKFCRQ

O=C(CCCN1CCCN(c2ccc(Cl)cc2)CC1)c1ccc(F)cc1 — Emax (cAMP, agonist, luciferase): 4.4%
CCN(CC)c1ccc(C2Nc3ccc(C(=O)c4ccccc4)cc3NC3=C2C(=O)CC(C)(C)C3)cc1 (stereo not shown) — inhibition (ligand displacement, radioligand; 10 µM): 22%
COc1ccc(-n2nc(OCCCN3CCCCC3)ccc2=O)cc1 — inhibition (ligand displacement; 1 µM): 18.5%
O=C1N=C(N2CCCCN2)S/C1=C\c1ccc(F)cc1O — inhibition (ligand displacement, radioligand; 10 µM): 20%
c1ccc(N2CCN(Cc3nc4ccccc4[nH]3)CC2)nc1 — inhibition (ligand displacement, radioligand; 10 µM): 37.9%
CCCNc1nc2ccccc2n1Cc1ccc(Cl)cc1 — inhibition (ligand displacement; 10 µM): 0.33%
CCCCCCOc1c(OC)cc2c3c1-c1cc4c(cc1CC3N(C)CC2c1ccccc1)OCO4 (stereo not shown) — inhibition (ligand displacement, radioligand; 10 µM): -13.5%
CC1=C(C#N)C(c2ccc3c(c2)c(NC(=O)c2ccccc2C)nn3C)C(C#N)=C(C)N1 — inhibition (ligand displacement, radioligand; 10 µM): 8.55%
O=C(Nc1ccc(S(=O)(=O)N2CCC(Cl)CC2)cc1)c1ccc([N+](=O)[O-])o1 — inhibition (ligand displacement, radioligand; 10 µM): 4%
Oc1cccc(Nc2nc(-c3ccc(F)cc3F)cs2)c1 — inhibition (ligand displacement, radioligand; 10 µM): 31.5%
CN([C@@H]1CCc2c(CC(=O)O)c3ccccc3n2C1)S(=O)(=O)c1ccc(F)cc1 — inhibition (ligand displacement, radioligand; 10 µM): 15.5%
COc1cc(NC(C)=O)c(Cl)cc1C(=O)Nc1nccs1 — inhibition (ligand displacement, radioligand; 10 µM): 23.8%
CN1CCN(CCCOc2ccc(=O)n(-c3ccc(Cl)c(Cl)c3)n2)CC1 — inhibition (ligand displacement; 1 µM): 20.6%
CCN(Cc1ccccc1C(F)(F)F)C(=O)C1CCN(S(=O)(=O)c2ccc3[nH]ncc3c2)CC1 — inhibition (ligand displacement, radioligand; 10 µM): 0%
N#Cc1cc(Cn2c(N3CCCC3)nc3ccccc32)ccc1F — inhibition (ligand displacement; 10 µM): -8.04%
COc1cc2c3c(c1OC)-c1cc4c(cc1CC3N(C)CC2c1ccccc1)OCO4 (stereo not shown) — inhibition (ligand displacement, radioligand; 10 µM): < 50%
